Format in all cases: functional
Assay [1] concerns Mus musculus. As to the kind of experiment: The compound was tested for increase in life span for mice implanted intraperitoneally with P-388/FU Leukemia cell line at 150 mg/kg. The note with it: P388, ip, route intraperitoneal. The essentials:
(§1)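 Male BDF1 mice, six per group, implanted ip with 1×10^6 P-388/0 or P-388/FU cells on day 0. Dosed ip daily for 5 days from 24 h post-implant, in saline or Emulphor 620 vehicle. Mice observed until death. %ILS = (T/C − 1)×100, from median survival of treated mice (T) versus saline-treated controls (C).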

Assay [2] relates to Mus musculus. The assay is described as follows: The compound was tested for change in weight for mice implanted intraperitoneally with P-388/0 Leukemia cell line at 100 mg/kg. The note with it: route intraperitoneal. The essentials:
(§2)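 Male BDF1 mice inoculated ip on day 0 with 1 × 10^6 leukemia cells (six mice per group, average weight 22 g). Dosing ip once daily for 5 consecutive days starting 24 h after implantation. Fluoropyrimidine references in 0.9% saline; prodrugs formulated with Emulphor 620; vehicle controls 0.2 mL. Percent body weight change recorded per group.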

For assay [3], the system named is Mus musculus. As to the kind of experiment: The compound was tested for increase in life span for mice implanted intraperitoneally with P-388/0 Leukemia cell line at 67 mg/kg. As to conditions: P388, ip, route intraperitoneal. Summed up:
as §1

Assay [4] relates to Mus musculus. The assay is described as follows: The compound was tested for increase in life span for mice implanted intraperitoneally with P-388/0 Leukemia cell line at 150 mg/kg. As to conditions: P388, ip, route intraperitoneal. The essentials:
as §1

Assay [5] deals with Mus musculus. As to the kind of experiment: The compound was tested for mean survival time for 15 mice implanted Intraperitoneally with P-388/0 Leukemia cell line at 100 mg/kg. The note with it: route intraperitoneal. Summed up:
(§3)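 P-388/0 or P-388/FU cells (1×10^6) implanted ip into male BDF1 mice on day 0. Dosing was ip, daily for 5 consecutive days beginning 24 h later, in saline or Emulphor 620 vehicle. Six mice per treated group. Animals followed to death and median survival time recorded in days. The control group had 15 mice.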

Assay [6] deals with Mus musculus. As to the kind of experiment: The compound was tested for change in weight for mice implanted intraperitoneally with P-388/FU Leukemia cell line at 100 mg/kg. The note with it: route intraperitoneal. The essentials:
as §2

In assay [7] the test system is Mus musculus. The assay is described as follows: The compound was tested for increase in life span for mice implanted intraperitoneally with P-388/FU Leukemia cell line at 67 mg/kg. The note with it: P388, ip, route intraperitoneal. The essentials: as §1
Assay [8] concerns Mus musculus. The assay is described as follows: The compound was tested for change in weight for mice implanted intraperitoneally with P-388/FU Leukemia cell line at 150 mg/kg. The note with it: route intraperitoneal. The essentials: as §2
Assay [9] concerns Mus musculus. The assay is described as follows: The compound was tested for mean survival time for 15 mice implanted Intraperitoneally with P-388/0 Leukemia cell line at 150 mg/kg. As to conditions: route intraperitoneal. Summed up: as §3
For assay [10], the system named is Mus musculus. As to the kind of experiment: The compound was tested for change in weight for mice implanted intraperitoneally with P-388/FU Leukemia cell line at 67 mg/kg. As to conditions: route intraperitoneal. Summed up: as §2
In assay [11] the test system is Mus musculus. The assay is described as follows: The compound was tested for mean survival time for 15 mice implanted Intraperitoneally with P-388/FU Leukemia cell line at 100 mg/kg. The note with it: route intraperitoneal. The essentials: as §3
Assay [12] concerns Mus musculus. As to the kind of experiment: The compound was tested for mean survival time for 15 mice implanted Intraperitoneally with P-388/FU Leukemia cell line at 150 mg/kg. As to conditions: route intraperitoneal. Summed up:
as §3

The subject of assay [13] is Mus musculus. The assay is described as follows: The compound was tested for mean survival time for 15 mice implanted Intraperitoneally with P-388/0 Leukemia cell line at 67 mg/kg. As to conditions: route intraperitoneal. Summed up: as §3
The test system of assay [14] is Mus musculus. The assay is described as follows: The compound was tested for change in weight for mice implanted intraperitoneally with P-388/0 Leukemia cell line at 150 mg/kg. As to conditions: route intraperitoneal. The essentials:
as §2

In assay [15] the test system is Mus musculus. The assay is described as follows: The compound was tested for […] implanted Intraperitoneally with P-388/FU Leukemia cell line at 67 mg/kg. As to conditions: route intraperitoneal.
Assay [16] relates to Mus musculus. As to the kind of experiment: The compound was tested for increase in life span for mice implanted intraperitoneally with P-388/FU Leukemia cell line at 100 mg/kg. As to conditions: P388, ip, route intraperitoneal. Summed up: as §1
In assay [17] the test system is Mus musculus. As to the kind of experiment: The compound was tested for increase in life span for mice implanted intraperitoneally with P-388/0 Leukemia cell line at 100 mg/kg. As to conditions: P388, ip, route intraperitoneal. The essentials:
as §1

Assay [18] deals with Mus musculus. The assay is described as follows: The compound was tested for change in weight for mice implanted intraperitoneally with P-388/0 Leukemia cell line at 67 mg/kg. As to conditions: route intraperitoneal. Summed up: as §2
Assay [19] concerns Mus musculus. As to the kind of experiment: The compound was tested for change in weight for mice implanted intraperitoneally with P-388/FU Leukemia cell line at 20 mg/kg. As to conditions: route intraperitoneal. The essentials: (§4)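 Male BDF1 mice (six per group, average 22 g) given 1×10^6 P-388 cells ip on day 0. Drug dosed ip once daily for 5 consecutive days, starting 24 h after implantation, in 0.9% saline or, where insoluble, Emulphor 620. Percentage body-weight change recorded per dose group.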

For assay [20], the system named is Mus musculus. As to the kind of experiment: The compound was tested for mean survival time for 15 mice implanted Intraperitoneally with P-388/0 Leukemia cell line at 30 mg/kg. The note with it: route intraperitoneal. The essentials: as §3
In assay [21] the test system is Mus musculus. As to the kind of experiment: The compound was tested for increase in life span for mice implanted intraperitoneally with P-388/0 Leukemia cell line at 30 mg/kg. As to conditions: P388, ip, route intraperitoneal. Summed up: as §1
The test system of assay [22] is Mus musculus. As to the kind of experiment: The compound was tested for change in weight for mice implanted intraperitoneally with P-388/0 Leukemia cell line at 30 mg/kg. As to conditions: route intraperitoneal. Summed up: as §4
The subject of assay [23] is Mus musculus. The assay is described as follows: The compound was tested for mean survival time for 15 mice implanted Intraperitoneally with P-388/FU Leukemia cell line at 30 mg/kg. As to conditions: route intraperitoneal. Summed up: as §3
Assay [24] has as its system Mus musculus. The assay is described as follows: The compound was tested for change in weight for mice implanted intraperitoneally with P-388/FU Leukemia cell line at 30 mg/kg. As to conditions: route intraperitoneal. The essentials: as §4
Assay [25] concerns Mus musculus. As to the kind of experiment: The compound was tested for mean survival time for 15 mice implanted Intraperitoneally with P-388/FU Leukemia cell line at 40 mg/kg. As to conditions: route intraperitoneal. The essentials:
as §3

For assay [26], the system named is Mus musculus. The assay is described as follows: The compound was tested for mean survival time for 15 mice implanted Intraperitoneally with P-388/0 Leukemia cell line at 20 mg/kg. As to conditions: route intraperitoneal. Summed up:
as §3

Assay [27] concerns Mus musculus. The assay is described as follows: The compound was tested for increase in life span for mice implanted intraperitoneally with P-388/FU Leukemia cell line at 40 mg/kg. As to conditions: P388, ip, route intraperitoneal. The essentials: as §1
The subject of assay [28] is Mus musculus. The assay is described as follows: The compound was tested for change in weight for mice implanted intraperitoneally with P-388/FU Leukemia cell line at 40 mg/kg. The note with it: route intraperitoneal. Summed up: as §4
In assay [29] the test system is Mus musculus. As to the kind of experiment: The compound was tested for mean survival time for 15 mice implanted Intraperitoneally with P-388/FU Leukemia cell line at 20 mg/kg. As to conditions: route intraperitoneal. The essentials:
as §3

The test system of assay [30] is Mus musculus. As to the kind of experiment: The compound was tested for increase in life span for mice implanted intraperitoneally with P-388/0 Leukemia cell line at 20 mg/kg. As to conditions: P388, ip, route intraperitoneal. The essentials:
as §1

For assay [31], the system named is Mus musculus. As to the kind of experiment: The compound was tested for change in weight for mice implanted intraperitoneally with P-388/0 Leukemia cell line at 20 mg/kg. The note with it: route intraperitoneal. The essentials: as §4
Assay [32] has as its system Mus musculus. As to the kind of experiment: The compound was tested for increase in life span for mice implanted intraperitoneally with P-388/FU Leukemia cell line at 30 mg/kg. As to conditions: P388, ip, route intraperitoneal. The essentials:
as §1

The subject of assay [33] is Mus musculus. The assay is described as follows: The compound was tested for increase in life span for mice implanted intraperitoneally with P-388/FU Leukemia cell line at 20 mg/kg. As to conditions: P388, ip, route intraperitoneal. The essentials: as §1

Molecules are shown by their SMILES.

As for `O=c1[nH]c(=O)n([C@H]2C[C@H](O)[C@@H](CO)O2)cc1F` [FLOXURIDINE], the values for the ILS at 150 mg/kg with Mus musculus [1] and in the assay on Mus musculus [4] were 18% and 82%, respectively. Further, the Weight change is reported as -4% in the assay on Mus musculus [2]; -10% in the assay on Mus musculus [6]; -10% with Mus musculus [8]; -6% in the assay on Mus musculus [10]; -5% in the assay on Mus musculus [14]; -2% with Mus musculus [18]. For the same compound, the ILS at 67 mg/kg in the assay with Mus musculus [3] is 45%; in the assay on Mus musculus [7], 9%. The MST with Mus musculus [5] came to 19 days; in the assay with Mus musculus [9] it was 20 days; in the assay on Mus musculus [11], 13 days; in the assay on Mus musculus [12], 13 days; with Mus musculus [13], 16 days; in the assay on Mus musculus [15], 12 days. Moreover, the ILS at 100 mg/kg in the assay on Mus musculus [16] is 18%; with Mus musculus [17], 73%.

For the compound `O=c1[nH]cc(F)c(=O)[nH]1` [FLUOROURACIL], the Weight change with Mus musculus [19] was -6%; in the assay on Mus musculus [22], -15%; in the assay on Mus musculus [24], -15%; in the assay with Mus musculus [28], -18%; in the assay with Mus musculus [31] it was -5%. The MST was 17 days in the assay on Mus musculus [20]; 9 days in the assay on Mus musculus [23]; 9 days with Mus musculus [25]; 16 days with Mus musculus [26]; 10 days in the assay on Mus musculus [29]. Moreover, the results for the ILS at 30 mg/kg in the assay on Mus musculus [21] and in the assay on Mus musculus [32] were 55% and -18%, respectively. Moreover, the ILS at 40 mg/kg in the assay on Mus musculus [27] is -18%. Besides, the values for the ILS at 20 mg/kg with Mus musculus [30] and with Mus musculus [33] were 45% and -9%, respectively.

These data come from ChEMBL document CHEMBL1127405, “Synthesis and antitumor evaluation of bis[(pivaloyloxy)methyl] 2'-deoxy-5-fluorouridine 5'-monophosphate (FdUMP): a strategy to introduce nucleotides into cells” (J Med Chem, 1994).
